Only some compounds are listed: those with a hit (about 3.1% of all), similar ones and a draw of the others.
miR-122 sensor: blocks miR-122 activity in Huh7 sensor cells. actives 0.3% (n = 340,000). AID 602342. Huh7 miR-122 Renilla luciferase sensor, 48 h; neutral wells = 0, positive control = 100. activation (reporter increase), % at 12.5 µM;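 active means mean replicate activation score at least 90 and every replicate individually at or above 90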;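 further: higher luciferase means less miR-122 activity so hits act as miR-122 inhibitors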
Ecoli rRNA inh: selective bacterial rRNA inhibition in E. coli. GFP signal change (wild-type ribosome), % (no concentration beside the values). E. coli WT GFP vs humanized-ribosome RFP mutants, fluorescence, 24 h; stronger effect = lower value; DMSO median 0, no signal -100. actives 1.6% (n = 350,000);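 active means significant combined selectivity score with lowered wild-type GFP, culture density cut under 30%, mutant RFP and density less affected; inactive means any of these conditions unmet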
CFTR F508del cor: correctors of CFTR F508del function in bronchial epithelial cells; AID 720511; actives 0.36% (n = 350,000); CFBE cells, YFP halide quenching; stimulated with forskolin plus potentiator P3; % fluorescence drop versus neutral controls; activity (quench increase), % at 7.58 µM;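 active means mean added fluorescence quench of at least 8% versus neutral control, with both replicates also reaching 8%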;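 further: cells transiently co-express mutant CFTR-F508del with the halide-sensitive YFP; corrector assay measuring rescue of mutant channel to the surface after 24 h compound exposure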
GSIS activator: primary screen for activators of insulin secretion dependent on glucose, INS-1E cells, GLuc reporter luminescence; INS-1E GLuc reporter insulin secretion, 2-3 h; actives 0.61% (n = 370,000); activation, % at 16.6 µM;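 active means lowest replicate activation of at least 40%, so every replicate reaches that level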
Cneo AK release: causes C. neoformans cell lysis | adenylate kinase release luminescence, 4 h; normalised: neutral wells 0, clomiphene wells 100 | lysis activity, % at 15 µM | actives 0.2% (n = 360,000);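 active means mean lysis activity across replicates of at least 80%, whatever share of replicates individually reach that level; inactive means mean lysis activity below 80%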
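Material: C. neoformans cells; Schedule: 4 h static compound exposure, 37 °C, read 1 h post-reagent; Measured by: adenylate kinase release luminescence; Read-out: signal increase indicating cell lysis; Controls: Clomiphene as positive lysis control.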
Env fusion inh: inhibitors of HIV Env-mediated cell fusion; inhibition, % at 12.3 µM; actives 1.1% (n = 360,000); HeLa-JRFL Env/CEM21 cell fusion, luciferase;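 active means mean replicate inhibition score of at least 50 and every replicate individually at or above 50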
Each line names hits and unclear results; the compound was inactive in the other large screens; [ ] = dose if it differs, or a comment.

O=C1Nc2ccccc2N=C(c2ccccc2)c2ccccc21	Ecoli rRNA inh -28
C[C@@H](O)C#Cc1ccc([C@@H]2[C@@H](CO)N3CCCCN(S(=O)(=O)Cc4ccccc4)C[C@H]23)cc1	none (no result: Env fusion inh)
C[C@@H]1CN([C@@H](C)CO)C(=O)c2cc(C#Cc3cccnc3)cnc2O[C@H]1CN(C)C(=O)CN(C)C	none
C/C=C/Cn1c(N(C)Cc2ccccc2)nc2c1c(=O)[nH]c(=O)n2C	GSIS activator 47
CO[C@H]1CN(C)C(=O)c2cc(NC(=O)Nc3ccc(Cl)cc3)ccc2OC[C@@H](C)N(C(=O)Nc2c(C)noc2C)C[C@H]1C	none
CC(C)c1cn(CC[C@H]2CC[C@@H](NC(=O)Nc3cc(Cl)cc(Cl)c3)[C@@H](CO)O2)nn1	none
CCOCCOC(=O)COC(=O)c1ccccc1NC(=O)c1ccccc1	CFTR F508del cor 11 (no result: miR-122 sensor, Cneo AK release)
COCCOC(=O)c1c(C)oc2ccc(NS(=O)(=O)c3ccc(C)cc3)cc12	miR-122 sensor 103
COc1ccc(S(=O)(=O)N[C@H]2CC[C@H](CC(=O)NCCc3ccccc3)O[C@H]2CO)cc1	none (no result: miR-122 sensor)
CNC[C@@H]1Oc2c(NC(=O)c3cnccn3)cccc2C(=O)N([C@H](C)CO)C[C@@H]1C	none
Cc1nc(Nc2ccccc2Cl)sc1C(=O)Nc1ccccc1	none (no result: CFTR F508del cor)
CC(C)NC(=O)N1[C@@H](C#N)[C@H](c2ccc(C#CC3CCCCC3)cc2)[C@@H]1CO	none (no result: miR-122 sensor, Env fusion inh)
COC(=O)[C@]12C[C@H](CC(=O)NCc3cccs3)C(=O)N(CCC3=CCCCC3)C1=C[C@H](C(C)(C)C)O[C@@H]2C	Env fusion inh 75.6 (no result: miR-122 sensor, GSIS activator, Cneo AK release)
C[C@H]1CN([C@@H](C)CO)C(=O)Cc2cc(NC(=O)CCCN(C)C)ccc2O[C@@H]1CN(C)S(=O)(=O)c1ccccc1	none (no result: Env fusion inh)
C[C@@H]1CN([C@H](C)CO)C(=O)Cc2cc(NC(=O)Nc3cccc4ccccc34)ccc2O[C@@H]1CN(C)C(=O)Nc1ccc2c(c1)OCO2	none
O=C(/C=C/c1ccc(Br)cc1)c1ccc(NC(=O)c2ccco2)cc1	GSIS activator 114 (no result: Ecoli rRNA inh, CFTR F508del cor)
CCc1ccc(-c2cc(C)no2)cc1S(=O)(=O)NCc1ccccc1OC	miR-122 sensor 109
O=C(COc1nncc2ccccc12)NCC(F)(F)F	GSIS activator 44.1 (no result: miR-122 sensor, Cneo AK release)
Clc1cccc(Cl)c1CN1CCN(c2ncccn2)CC1	none
COc1cccc(-c2cnc(C(O)c3ccccc3)[nH]2)c1 (centres undefined)	none (no result: GSIS activator)
CCO[C@H]1OC(C(=O)NCc2ccccc2)=C[C@@H](c2ccccc2)[C@@H]1CCCO	Ecoli rRNA inh -25
Cc1cccc(S(=O)(=O)N2CCCCN3[C@H](CO)[C@H](c4ccc(C#CC(C)C)cc4)[C@H]3C2)c1	Ecoli rRNA inh -26.9 (no result: Env fusion inh)
CNC[C@@H]1OCCCC[C@@H](C)Oc2ccc(NS(C)(=O)=O)cc2C(=O)N([C@@H](C)CO)C[C@@H]1C	none
COc1ccc(NS(=O)(=O)c2cc(NC(=O)C3CC3)ccc2N2CCOCC2)cc1	none
O=C(COc1ccccc1F)NNC(=O)c1cccc(-n2cccc2)c1	Ecoli rRNA inh -44
CCOC(=O)c1[nH]c2c(c1C)C(=O)CC(c1ccco1)C2 (centres undefined)	miR-122 sensor inconclusive
O=C(C[C@H]1C[C@@H]2c3cc(NS(=O)(=O)c4ccc(F)cc4)ccc3O[C@@H]2[C@H](CO)O1)NCCc1ccccc1	Env fusion inh 75[16.7 µM]
O=C(COc1cccc2cccnc12)N/N=C/c1cccn1-c1ccc(F)cc1	Ecoli rRNA inh -41 (no result: miR-122 sensor, Cneo AK release)
CCOC(=O)c1ccccc1NC(=O)COC(=O)CN1C(=O)NC2(CCCC2)C1=O	Ecoli rRNA inh -32
Fc1cc(Br)ccc1NC(=S)NCCc1ccccc1	Ecoli rRNA inh -49.5 (no result: miR-122 sensor, Cneo AK release, Env fusion inh)
Cc1ccc(O)c(NC(=O)c2cccc(S(=O)(=O)N3CCCCC3)c2)c1	miR-122 sensor 113 (no result: Ecoli rRNA inh, CFTR F508del cor, GSIS activator, Env fusion inh)
c1ccc(-c2nc(NCC3CC3)nc3ccsc23)cc1	GSIS activator 78 (no result: Ecoli rRNA inh)
C[C@H]1CN([C@@H](C)CO)C(=O)Cc2cc(NC(=O)Nc3ccc(C(F)(F)F)cc3)ccc2O[C@H]1CN(C)S(=O)(=O)c1ccc(F)cc1	miR-122 sensor inconclusive (no result: Cneo AK release)
Cc1ccc(NC(=S)N/N=C2/CCCCc3ccccc32)cc1	none
C[C@H](CO)N1C[C@H](C)[C@H](CN(C)C(=O)Nc2ccc3c(c2)OCO3)Oc2ccc(NC(=O)c3ccncc3)cc2C1=O	none (no result: Env fusion inh)
Cc1noc(NC(=O)c2cccc(C(F)(F)F)c2)c1Cl	Ecoli rRNA inh -48 (no result: miR-122 sensor, Cneo AK release)
COc1ccc(C2=NN(C(=O)c3ccco3)C(c3cccs3)C2)cc1OC (centres undefined)	GSIS activator 81
CCc1nc2n[nH]c(N)c2c2c1CCCC2	GSIS activator 121 (no result: Ecoli rRNA inh, CFTR F508del cor, Env fusion inh)
COc1cc(/C=C(\C#N)C(=O)c2c[nH]c3ccccc23)cc(OC)c1O	CFTR F508del cor 17 (no result: GSIS activator)
O=C(NCC1CC1)[C@H]1[C@H](CO)[C@H]2Cn3c(ccc(-c4ccccc4F)c3=O)[C@@H]1N2Cc1cccnc1	none (no result: miR-122 sensor, CFTR F508del cor)
CCN(c1ccccc1)S(=O)(=O)c1ccc(OC)c(NC(=O)c2ccco2)c1	Ecoli rRNA inh -19
N#Cc1c(SCc2ccc(Cl)cc2)sc(C(=O)c2ccccc2)c1N	none (no result: Ecoli rRNA inh, CFTR F508del cor, GSIS activator, Env fusion inh)
COc1ccc(NC(=O)Nc2ccc3c(c2)C(=O)N([C@@H](C)CO)C[C@H](C)[C@@H](CN(C)S(=O)(=O)c2ccc(Cl)cc2)OCCCC[C@H](C)O3)cc1	none
Oc1ccc(-c2n[nH]c(C(F)(F)F)c2-c2ccccc2)c(O)c1	none (no result: Cneo AK release)
O=C(O)c1cccc(COc2ccc3c(c2)CCC3)c1	Env fusion inh 85
S=c1[nH]nc(-c2ccccc2)n1/N=C/c1cccs1	Ecoli rRNA inh -19 (no result: CFTR F508del cor, Env fusion inh)
O=C(CCCCCn1c(=S)[nH]c2ccc(N3CCOCC3)cc2c1=O)NCc1ccc(Cl)cc1	Ecoli rRNA inh -24
O=C(C1CCCCC1)N1CCCC(c2nc3c(nnn3Cc3ccccc3)c(=O)[nH]2)C1 (centres undefined)	Env fusion inh 79 (no result: Ecoli rRNA inh, CFTR F508del cor, GSIS activator)
COc1cc(OC)c(OC)cc1/C=C1\CC(C)C/C(=C\c2cc(OC)c(OC)cc2OC)C1=O (centres undefined)	Ecoli rRNA inh -22.3
COc1cccc2nc3c(C(=O)NCCN(C)C)cccc3cc12	none (no result: Cneo AK release)
CCOc1cc(S(=O)(=O)N(Cc2ccccc2)Cc2ccccc2)c(OCC)cc1-n1cnnn1	Env fusion inh 63 (no result: Ecoli rRNA inh, CFTR F508del cor, GSIS activator)
CCc1ccc([C@H]2[C@@H]3C(=O)C[C@@H]4C(=O)N(C5CCCCC5)C(=O)[C@@H]4[C@@H]3CN2S(=O)(=O)c2ccc(C)cc2)cc1	Env fusion inh 155.3
COc1ccc2c3c([nH]c2c1)[C@H](CO)NCC31CN(C(=O)Nc2ccc3c(c2)OCO3)C1	none (no result: miR-122 sensor, Cneo AK release, Env fusion inh)
